Laboratory results from ChEMBL document CHEMBL3763145, “Niizalactams A-C, Multicyclic Macrolactams Isolated from Combined Culture of Streptomyces with Mycolic Acid-Containing Bacterium” (J Nat Prod, 2015).
Calls of active or inactive are those of the source.

Assays:
P388 = test: Cytotoxicity against mouse P388 cells assessed as reduction in cell viability at 0.78 to 100 uM after 4 days by MTT assay; type: functional, cell-based
Procedure, shortened: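 P388 cells kept in RPMI 1640 with 10% FBS and penicillin/streptomycin, 37 °C, 5% CO2. Compounds added from DMSO or methanol solutions to 1 × 10^5 cells/mL suspension at final 100 to 0.78 μM (twofold series); 4 days exposure. MTT (1 mg/mL) added 4 h, pellet dissolved in DMSO, absorbance read at 570 nm.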

Candida albicans = test: Antimicrobial activity against Candida albicans at 1.25 to 10 ug/disc after 1 to 2 days by disc diffusion method; type: functional, organism-based
Procedure, shortened: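 Candida albicans precultured in LB broth; 1 mL broth seeded directly into 20 mL agar of 4.0% glucose, 1.0% peptone, pH 5.7. 6 mm paper disks at 10, 5, 2.5, 1.25 μg/disk; plates held at 37 °C for 1 to 2 days and scored for inhibition rings.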

Bacillus subtilis = test: Antimicrobial activity against Bacillus subtilis at 1.25 to 10 ug/disc after 1 to 2 days by disc diffusion method; type: functional, organism-based
Procedure, shortened: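 Bacillus subtilis precultured in LB broth; 1 mL broth added directly to 20 mL LB agar. Paper disks (6 mm) loaded at 10, 5, 2.5 and 1.25 μg/disk placed on plates; incubation at 37 °C for 1 to 2 days; read-out was presence of inhibition rings around disks.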

Saccharomyces cerevisiae = test: Antimicrobial activity against Saccharomyces cerevisiae at 1.25 to 10 ug/disc after 1 to 2 days by disc diffusion method; type: functional, organism-based
Procedure, shortened: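 Saccharomyces cerevisiae precultured in LB broth; 1 mL added to 20 mL agar (5.0% glucose, 0.5% peptone, 0.2% yeast extract, 0.4% K2HPO4, 0.2% KH2PO4, 0.02% MgSO4·7H2O, pH 5.6). Disks (6 mm) at 10, 5, 2.5, 1.25 μg/disk; 37 °C, 1 to 2 days; inhibition rings checked.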

Measured: Activity

CC1=C\C=C\[C@H]2[C@H](O)[C@@H](C)CN2C(=O)CC(=O)/C=C/C(C)=C/C=C/C[C@H](O)[C@H](O)C(=O)/C=C\C=C\1
inactive: all assays above

CC1=C\[C@H]2[C@@H]3[C@@H](O)[C@H](O)[C@H](O)C(=O)[C@@H]3C=C[C@@H]2/C(C)=C/C=C/C=C/[C@@H](C)CNC(=O)CC(=O)\C=C\1
inactive: all assays above

CC1=C\C=C\[C@H]2[C@H](O)[C@@H](C)CN2C(=O)CC(=O)/C=C/C(C)=C/C=C/[C@@H](O)[C@H](O)[C@H](O)C(=O)/C=C\C=C\1
inactive: all assays above
